Reference: ChEMBL document CHEMBL4828721, “Substituted dienes prepared from betulinic acid - Synthesis, cytotoxicity, mechanism of action, and pharmacological parameters” (Eur J Med Chem, 2021)
The source made the active and inactive calls. The calls are words filed in the database; no cut-off is given here.

What was measured:
[1] = Stability in human plasma assessed as parent compound remaining at 2 uM incubated for 15 mins by RF-MS analysis; assay type: ADME, cell-free; conditions: read-out: Stability
[2] = Apparent permeability of the compound in human Caco2 cells at pH 7.4 at 10 micromol/L measured after 2 hrs by RF-MS analysis; assay type: ADME, cell-based; conditions: Caco-2, pH 7.4, dose 10 µmol/L
How it was run: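 Caco-2 and MDCK-MDR1 cells grown on polyester Transwell filters (0.4 and 1 µm pores) in DMEM pH 7.4 with 10% FBS; monolayer integrity checked by Lucifer Yellow rejection. Cells washed and pre-equilibrated 1 h in HBSS pH 7.4, then dosed with compound in HBSS pH 7.4. Incubation was 1 h for MDCK and 2 h for Caco-2. Samples lyophilized and quantified by RapidFire MS/MS with internal standard. Duplicates. Papp = (dQ/dt)/(C0·A).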

[3] = Microsomal stability in human liver microsomes assessed as parent compound remaining at 2 uM in the presence of NADPH measured after 60 mins by RF-MS analysis; assay type: ADME, Microsome; conditions: read-out: Stability
How it was run: (§1)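 Human liver microsomes incubated with compound in the presence of NADPH cofactor to assess phase I oxidation. Intrinsic clearance was derived from the decline of the parent compound.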

[4] = Stability in human plasma assessed as parent compound remaining at 2 uM incubated for 30 mins by RF-MS analysis; assay type: ADME, cell-free; conditions: read-out: Stability
CCRF-CEM [5] = assay: Induction of mitotic arrest in human CCRF-CEM cells assessed as phosphorylation of histone H3 at Ser10 at IC50 measured after 24 hrs by propidium iodide staining based flow cytometry analysis (Rvb= 1.72%); assay type: functional
CCRF-CEM [6] = assay: Induction of apoptosis in human CCRF-CEM cells assessed as live cells at IC50 measured after 24 hrs by Annexin V-FITC/PI staining based flow cytometry analysis (Rvb= 96.7%); assay type: functional
CCRF-CEM [7] = assay: Induction of apoptosis in human CCRF-CEM cells assessed as downregulation of Bcl2 expression at 5 times IC50 measured after 24 hrs by western blot analysis; assay type: functional, cell-based
How it was run: (§2)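 Protein (15 µg/lane) was resolved by 10% SDS-PAGE and transferred to nitrocellulose. Blocked in 5% milk/TBST, then probed overnight at 4 °C with primary antibodies (1:1000) and HRP secondaries. Detected by ECL, with β-actin as loading control.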

[8] = Apparent permeability of the compound in dog MDCK-MDR1 cells assessed as recovery rate at pH 7.4 at 10 micromol/L measured after 1 hr by RF-MS analysis; assay type: ADME, cell-based, Canis lupus familiaris; conditions: MDCK-MDR1, pH 7.4, dose 10 µmol/L, read-out: Activity
CCRF-CEM [9] = assay: Cell cycle arrest in human CCRF-CEM cells assessed as accumulation of cells at G0/G1 phase at IC50 measured after 24 hrs by propidium iodide staining based flow cytometry analysis (Rvb= 40.20%); assay type: functional
[10] = Stability in human plasma assessed as parent compound remaining at 2 uM incubated for 120 mins by RF-MS analysis; assay type: ADME, cell-free; conditions: read-out: Stability
CCRF-CEM [11] = assay: Cell cycle arrest in human CCRF-CEM cells assessed as accumulation of cells at sub G1 phase at 5 times IC50 measured after 24 hrs by propidium iodide staining based flow cytometry analysis (Rvb= 2.77%); assay type: functional
CCRF-CEM [12] = assay: Induction of cell cycle arrest in human CCRF-CEM cells assessed as downregulation of cyclin D1 protein expression at 5 times IC50 measured after 24 hrs by western blot analysis; assay type: functional, cell-based; how it was run: as §2
CCRF-CEM [13] = assay: Induction of apoptosis in human CCRF-CEM cells assessed as upregulation of BAX expression at 5 times IC50 measured after 24 hrs by western blot analysis relative to control; assay type: functional; how it was run: as §2
CCRF-CEM [14] = assay: Cytotoxicity against human CCRF-CEM cells assessed as reduction in cell viability measured after 72 hrs by MTS assay; assay type: functional, cell-based
MRC5 = assay: Cytotoxicity against human MRC5 cells assessed as reduction in cell viability measured after 72 hrs by MTS assay; assay type: cell-based; conditions: MRC5, 72 h
K562 = assay: Cytotoxicity against human K562 cells assessed as reduction in cell viability measured after 72 hrs by MTS assay; assay type: functional, cell-based; conditions: K562, 72 h
[15] = Cytotoxicity against human HCT116 p53-null cells assessed as reduction in cell viability measured after 72 hrs by MTS assay; assay type: functional, cell-based
CCRF-CEM [16] = assay: Cell cycle arrest in human CCRF-CEM cells assessed as accumulation of cells at S phase at 5 times IC50 measured after 24 hrs by propidium iodide staining based flow cytometry analysis (Rvb= 38.17%); assay type: functional
[17] = Efflux ratio of apparent permeability across basolateral to apical side to apparent permeability across apical to basolateral side in dog MDCK-MDR1 cells at pH 7.4 at 10 micromol/L measured after 1 hr by RF-MS analysis; assay type: ADME, cell-based, Canis lupus familiaris; conditions: MDCK-MDR1, pH 7.4, dose 10 µmol/L
How it was run: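 Efflux ratio is Papp(B→A)/Papp(A→B) from bidirectional transport across Caco-2 (2 h) or MDCK-MDR1 (1 h) monolayers. Compound was dosed in HBSS pH 7.4 and quantified by RapidFire MS/MS. Run in duplicates. ER > 2 was taken as a potential P-gp substrate.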

CCRF-CEM [18] = assay: Induction of apoptosis in human CCRF-CEM cells assessed as dead cells at 5 times IC50 measured after 24 hrs by Annexin V-FITC/PI staining based flow cytometry analysis (Rvb= 0.3%); assay type: functional
How it was run: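 They were washed in ice-cold PBS and incubated with Annexin V-FITC plus PI for 20 min at room temperature in the dark. Cells were then pelleted and resuspended in binding buffer (10 mmol/L HEPES/NaOH pH 7.4, 140 mmol/L NaCl, 2.5 mmol/L CaCl2). Read on a FACSAria II, ≥10,000 cells per sample.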

U2OS = assay: Cytotoxicity against human U2OS cells assessed as reduction in cell viability measured after 72 hrs by MTS assay; assay type: functional, cell-based
[19] = Microsomal stability in human liver microsomes assessed as parent compound remaining at 2 uM in the presence of NADPH measured after 15 mins by RF-MS analysis; assay type: ADME, Microsome; conditions: read-out: Stability; how it was run: as §1
CCRF-CEM [20] = assay: Inhibition of DNA synthesis in human CCRF-CEM cells at 5 times IC50 by BrdU incorporation assay (Rvb= 41.56%); assay type: functional; design: scale not given: the % may be the effect or the level left
[21] = Fraction bound in human plasma at 10 uM measured after 4 hrs by RF-MS based rapid equilibrium dialysis method
CCRF-CEM [22] = assay: Cell cycle arrest in human CCRF-CEM cells assessed as accumulation of cells at sub G1 phase at IC50 measured after 24 hrs by propidium iodide staining based flow cytometry analysis (Rvb= 2.77%); assay type: functional
[23] = Microsomal stability in human liver microsomes assessed as parent compound remaining at 2 uM in the presence of NADPH measured after 30 mins by RF-MS analysis; assay type: ADME, Microsome; conditions: read-out: Stability; how it was run: as §1

Row | Compound | remaining at 0.25 h, 2 µM [1] [%] | Papp at 2 h, 10 µM [2] [×10⁻⁶ cm/s] | remaining at 1 h, 2 µM [3] [%] | remaining at 0.5 h, 2 µM [4] [%] | Activity (CCRF-CEM [5]) [%] | Activity (CCRF-CEM [6]) [%] | recovery at 1 h, 10 µM [8] [%] | Activity (CCRF-CEM [9]) [%] | remaining at 2 h, 2 µM [10] [%] | Activity (CCRF-CEM [11]) [%] | Activity (CCRF-CEM [12]) | IC50 (CCRF-CEM [14]) [µM] | IC50 (MRC5) [µM] | IC50 (K562) [µM] | IC50 [15] [µM] | Activity (CCRF-CEM [16]) [%] | efflux ratio at 1 h, 10 µM [17] | IC50 (U2OS) [µM] | remaining at 0.25 h, 2 µM [19] [%] | Activity (CCRF-CEM [20]) [%] | further results
1 | C=C(/C=C/c1ccc([N+](=O)[O-])cc1)[C@@H]1CC[C@]2(C(=O)O)CC[C@]3(C)[C@H](CC[C@@H]4[C@@]5(C)CC[C@H](O)C(C)(C)[C@@H]5CC[C@]43C)[C@@H]12 | 102 | 0.96 | 53.5 | 79.1 | 2.9 | 90.9 | 56.7 | 48.4 | 71.5 | 25.04 | Active | 3.6 | 19.2 | 11.5 | 15.7 | 57.61 | 3.06 | 19.5 | 93.2 | 3.06 | Activity (CCRF-CEM [7]): Active; Activity (CCRF-CEM [13]): 20%; Activity (CCRF-CEM [18]): 1.9%; PPB (% bound) at 4 h, 10 µM [21]: 68.1%; Activity (CCRF-CEM [22]): 6.54%; remaining at 0.5 h, 2 µM [23]: 78.5%
2 | C=C(/C=C/c1cccc(Cl)c1)[C@@H]1CC[C@]2(C(=O)O)CC[C@]3(C)[C@H](CC[C@@H]4[C@@]5(C)CC[C@H](O)C(C)(C)[C@@H]5CC[C@]43C)[C@@H]12 | 92.3 | 17.5 | 81.5 | 87.9 | 1.5 | 91.9 | 104 | 42.87 | 77.7 | 9.13 | Active | 3.2 | 32.6 | 27.7 | 15.2 | 37.93 | 2.9 | 17.3 | 90.1 | 0.4 | PPB (% bound) at 4 h, 10 µM [21]: 79%; Activity (CCRF-CEM [22]): 5.66%; remaining at 0.5 h, 2 µM [23]: 92.4%
